From ChEMBL document CHEMBL4334446, “Evaluating the effects of fluorine on biological properties and metabolic stability of some antitubulin 3-substituted 7-phenyl-pyrroloquinolinones” (Eur J Med Chem, 2019)

Test system: B16-BL6
Test: Antitumour activity against mouse B16-BL6 cells allografted in C57BL/6 mouse assessed as reduction in tumor mass at 30 mg/kg, ip administrated every other day relative to control
Format: functional
Method in brief: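 Six-week-old male C57BL/6 mice received BL6-B16 murine melanoma cells subcutaneously in the dorsolateral flank, suspended in PBS. Once tumors reached about 100 mm³, the mice were randomised and dosed intraperitoneally every other day, with the drug dissolved in DMSO; controls received DMSO vehicle. Tumors were measured in two dimensions, V=(D x d²)/2, and weighed at the end. Five mice per group; mean ± SEM.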

With `COc1ccc(/C=C\c2cc(OC)c(OC)c(OC)c2)cc1OP(=O)(O)O` [FOSBRETABULIN DISODIUM] the inhibition in vivo at 30 mg/kg was 31.3%.
